Here are results for 1 molecule from ChEMBL document CHEMBL4354867, “Validation and Characterization of Five Distinct Novel Inhibitors of Human Cytomegalovirus” (J Med Chem, 2020).

The test system of this data set is HFF. As to the kind of experiment: Cytotoxicity against human HFF cells assessed as reduction in cell viability incubated for 72 hrs or 10 days by MTT assay. The format is cell-based. In short, it runs like this: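 MTT assay on uninfected cells exposed to compound for 72 h or 8–10 days, matching the antiviral assay durations. MTT (5 mg/mL stock in PBS) added, then 2–3 h at 37 °C. Formazan absorbance read at 560 nm.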
Background: Tetrazolium assays rely on reduction of a dye to a coloured formazan, in cell work by metabolically active cells.

In general, CC50 refers to the concentration at which the toxic effect on the cells reaches its halfway point. Consider `Nc1nc(O)c2ncn(COC(CO)CO)c2n1` [GANCICLOVIR], for which the CC50 is over 200 µM.
